The values that follow come from ChEMBL document CHEMBL4706580, “4-Amino-1,2,4-triazole-3-thione-derived Schiff bases as metallo-β-lactamase inhibitors” (Eur J Med Chem, 2020).

Activity calls are given as the source filed them. No cut-off for these calls is given here.

The nature of assay [1]: Inhibition of beta-lactamase CphA (unknown origin) expressed in Escherichia coli BL21(DE3) using imipenem as substrate by measuring substrate hydrolysis at 100 uM by spectrophotometric analysis. Put shortly:
(§1)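 Enzyme 0.2–0.8 nM in 15 mM cacodylate pH 6.5, no added zinc, pre-incubated 30 min at 21 °C with inhibitor (100 μM screen). Imipenem substrate added from 10 mM stock; hydrolysis at 300 nm, 30 °C. Residual activity vs three uninhibited samples; Ki (1–100 μM inhibitor) by Hanes linearization, competitive model. Triplicate.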

Assay [2] is described as follows: Inhibition of beta-lactamase IMP-1 (unknown origin) expressed in Escherichia coli BL21(DE3) using imipenem as substrate by measuring substrate hydrolysis at 100 uM by spectrophotometric analysis. Put shortly:
(§2)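 Purified enzyme (overproduced in E. coli BL21(DE3), pET-9a; ion-exchange and gel filtration), 1-70 nM final. Reporter substrate 150 μM imipenem, read at 300 nm, 30 °C, 50 mM HEPES pH 7.5. Single-point screen at 100 or 200 μM; Ki from v0/vi vs [I] (0.5–1,000 μM final) assuming competitive inhibition, or Dixon plot. Triplicate.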

The nature of assay [3]: Inhibition of beta-lactamase NDM1 (unknown origin) expressed in Escherichia coli BL21(DE3) using cefotaxime/nitrocefin as substrate by measuring substrate hydrolysis at 200 uM by spectrophotometric analysis.
Assay [4] is described as follows: Inhibition of beta-lactamase NDM1 (unknown origin) expressed in Escherichia coli BL21(DE3) using cefotaxime/nitrocefin as substrate by measuring substrate hydrolysis at 100 uM by spectrophotometric analysis.
Assay [5] in a line: Inhibition of beta-lactamase VIM-4 (unknown origin) expressed in Escherichia coli LZ2310 assessed as potentiation of ampicillin antibacterial activity by measuring ampicillin induced diameter of inhibition zone at 40 uM incubated for 18 hrs by disk diffusion method (reference value: 6 mm). Put shortly:
(§3)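 Efflux-deficient E. coli LZ2310 (NorE, MdfA, AcrA knocked out) carrying pLB-II with the cloned MBL gene. Mueller-Hinton, CLSI disk diffusion; antibiotic disks (30 µg cefoxitin for VIM-2, 10 µg ampicillin for VIM-4, 30 µg ceftazidime for NDM-1/IMP-1) loaded with inhibitor in DMSO (≤15 µL). Zone diameter after 18 h, 35 ± 1 °C; DMSO and 220 µg EDTA controls. Triplicate.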
For orientation: Agar diffusion results depend on both activity and mobility in agar.

Assay [6] in a line: Inhibition of beta-lactamase VIM2 (unknown origin) expressed in Escherichia coli BL21(DE3) using imipenem as substrate by measuring substrate hydrolysis at 100 uM by spectrophotometric analysis. A digest of the protocol:
as §2

Assay [7] in a line: Inhibition of beta-lactamase VIM4 (unknown origin) expressed in Escherichia coli BL21(DE3) using imipenem as substrate by measuring substrate hydrolysis by spectrophotometric analysis. A digest of the protocol: as §2
Assay [8] is described as follows: Inhibition of beta-lactamase L1 (unknown origin) expressed in Escherichia coli BL21(DE3) using nitrocefin as substrate by measuring substrate hydrolysis at 100 uM preincubated for 30 mins by spectrophotometric analysis. Put shortly: (§4)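 Enzyme 0.2–0.8 nM in 25 mM HEPES pH 7.5 with 50 μM ZnCl2 final, pre-incubated 30 min at 21 °C with inhibitor (100 μM screen). Nitrocefin 100 μM final, read at 482 nm, 30 °C. Residual activity vs three uninhibited samples; Ki (1–100 μM inhibitor) from Hanes linearization, competitive model. Triplicate.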

Assay [9] in a line: Inhibition of beta-lactamase VIM2 (unknown origin) expressed in Escherichia coli BL21(DE3) using imipenem as substrate by measuring substrate hydrolysis at 200 uM by spectrophotometric analysis. A digest of the protocol:
as §2

Assay [10] can be described thus: Inhibition of beta-lactamase CphA (unknown origin) expressed in Escherichia coli BL21(DE3) using imipenem as substrate by measuring substrate hydrolysis by spectrophotometric analysis. A digest of the protocol: as §1
Assay [11] can be described thus: Inhibition of beta-lactamase IMP-1 (unknown origin) expressed in Escherichia coli BL21(DE3) using imipenem as substrate by measuring substrate hydrolysis by spectrophotometric analysis. Put shortly:
as §2

Assay [12] in a line: Inhibition of beta-lactamase L1 (unknown origin) expressed in Escherichia coli BL21(DE3) using nitrocefin as substrate by measuring substrate hydrolysis preincubated for 30 mins by spectrophotometric analysis. Put shortly:
as §4

Assay [13] in a line: Inhibition of beta-lactamase VIM-2 (unknown origin) expressed in Escherichia coli LZ2310 assessed as potentiation of cefoxitin antibacterial activity by measuring cefoxitin induced diameter of inhibition zone at 40 uM incubated for 18 hrs by disk diffusion method (reference value: 14 mm). Put shortly:
as §3

Assay [14] is described as follows: Inhibition of beta-lactamase VIM2 (unknown origin) expressed in Escherichia coli BL21(DE3) using imipenem as substrate by measuring substrate hydrolysis by spectrophotometric analysis. Put shortly:
as §2

Assay [15] is described as follows: Inhibition of beta-lactamase VIM4 (unknown origin) expressed in Escherichia coli BL21(DE3) using imipenem as substrate by measuring substrate hydrolysis at 100 uM by spectrophotometric analysis. A digest of the protocol: as §2
Assay [16] in a line: Inhibition of beta-lactamase IMP-1 (unknown origin) expressed in Escherichia coli BL21(DE3) using imipenem as substrate by measuring substrate hydrolysis at 200 uM by spectrophotometric analysis. Put shortly: as §2
Assay [17] is described as follows: Inhibition of beta-lactamase L1 (unknown origin) expressed in Escherichia coli BL21(DE3) using nitrocefin as substrate by measuring substrate hydrolysis at 200 uM preincubated for 30 mins by spectrophotometric analysis.
The nature of assay [18]: Inhibition of beta-lactamase NDM1 (unknown origin) expressed in Escherichia coli BL21(DE3) using cefotaxime/nitrocefin as substrate by measuring substrate hydrolysis by spectrophotometric analysis. Put shortly:
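His-tagged enzyme from E. coli BL21(DE3) pET-15b, affinity-purified, 1-70 nM final. Reporter substrate 120 μM cefotaxime (260 nm) or 100 μM nitrocefin (482 nm), 30 °C, 50 mM HEPES pH 7.5. Inhibitor 0.5–1,000 μM final; competitive Ki from v0/vi vs [I] slope or Dixon plot. Triplicate.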

Broadly, the inhibition is the change of the read-out against control, counted positive when it falls. What is called Ki is the equilibrium dissociation constant of an inhibitor or competing ligand from its target. Lower therefore signals a stronger hold on the target.

Take `Cc1ccccc1-c1n[nH]c(=S)n1/N=C/c1ccc([N+](=O)[O-])cc1`: the values for the inhibition in [1], in assay [2] and in assay [8] were 59%, 43% and 56%, respectively. Also, the inhibition result in assay [3], in [4], in [6] and in assay [9] was “inactive” each time. In [5], the inhibition zone (IZ) was 6 mm. This molecule also displayed a Ki in assay [7] of 1.4 µM.
For `S=c1[nH]nc(CCc2ccccc2)n1/N=C/c1ccc(OCc2ccccc2)cc1`, the Ki in assay [10] was found to be 1 µM; in [11], 9 µM; in assay [7], 2 µM; in [12], 32 µM. This molecule registered an inhibition in assay [4] of 30%. Also, the inhibition zone (IZ) in assay [5] worked out at 6 mm. Also, the inhibition entry in assay [6] and in [9] was “inactive” each time.
As to `O=C(O)c1ccccc1/C=N/n1c(Cc2ccccc2)n[nH]c1=S`, the inhibition zone (IZ) in assay [13] was found to be 14 mm. Moreover, the inhibition in assay [1] came to 51%; in assay [2], 48%; in assay [3], 60%; in assay [15] it was 57%; in [8], 59%. This molecule displayed a Ki in [14] of 3.2 µM.
For the molecule `Oc1ccc(/C=N/n2c(C(c3ccccc3)c3ccccc3)n[nH]c2=S)c(O)c1`, the inhibition result in assay [16], in assay [2], in assay [3], in assay [4], in [6] and in assay [8] was “inactive” in each case. Further, the inhibition entry in [17] and in [9] was “inactive” in each case. The same molecule came in with an inhibition in assay [15] of 50%.
Take `Cc1ccccc1-c1n[nH]c(=S)n1/N=C/c1cc(O)ccc1O`: the inhibition zone (IZ) in [13] was determined as 14 mm; in assay [5], 6 mm. For the same molecule, the inhibition in assay [1] was found to be 54%; in [2] it was 54%; in assay [4], 37%; in assay [8], 48%. Moreover, the Ki in [14] was 11 µM; in [7], 1.6 µM.
Take `Oc1ccc(/C=N/n2c(-c3cc(Cl)cc(Cl)c3)n[nH]c2=S)c(O)c1`: the inhibition zone (IZ) in [13] turned out to be 14 mm. The inhibition in [2] turned out to be 55%; in [4], 50%; in assay [8], 40%. Further, the Ki in [14] turned out to be 3.8 µM; in [7], 4 µM.
Take `Oc1ccc(/C=N/n2c(-c3cccc(Cl)c3)n[nH]c2=S)c(O)c1`: the inhibition in assay [1] amounted to 35%; in assay [2] it was 66%; in assay [3] it was 50%; in assay [8], 30%. For the same molecule, the affinity in assay [7], expressed as Ki, was 3 µM.
In the case of `Oc1ccc(/C=N/n2c(-c3ccc4ccccc4c3)n[nH]c2=S)c(O)c1`, the inhibition entry in assay [16], in assay [2], in assay [3], in assay [4], in assay [8] and in [17] was “inactive” throughout. Also, the inhibition in assay [15] was 55%.
`O=C(O)c1ccccc1/C=N/n1c(-c2cc(O)ccc2O)n[nH]c1=S`: the inhibition zone (IZ) amounted to 14 mm in assay [13] and 6 mm in assay [5]. Further, the Ki in assay [10] came to 52 µM; in assay [18], 79 µM; in assay [14] it was 0.6 µM; in [7], 0.2 µM; in [12], 38 µM. For the same molecule, the inhibition result in assay [16] and in assay [2] was “inactive” throughout.
With `COc1cc(O)ccc1/C=N/n1c(-c2ccccc2C)n[nH]c1=S`, the inhibition zone (IZ) in assay [13] is 14 mm; in assay [5], 7 mm. For the same molecule, the Ki is 4 µM in [10]; 120 µM in assay [18]; 10 µM in [14]; 2.4 µM in [7]; 6 µM in assay [12]. Also, the inhibition result in assay [16] and in assay [2] was “inactive” in each case.
Turning to `Oc1ccc(/C=N/n2c(CCc3ccccc3)n[nH]c2=S)c(O)c1`, the inhibition zone (IZ) in [13] came to 14 mm. Further, the Ki in assay [10] came to 6 µM; in assay [18], 168 µM; in assay [14], 9 µM. For the same molecule, the figures for the inhibition in assay [2], in assay [15] and in assay [8] were 45%, 54% and 51%, respectively.
Consider `O=C(O)c1ccccc1/C=N/n1c(-c2cccc3ccccc23)n[nH]c1=S`, for which the inhibition in [1] stood at 56%; in assay [2], 35%; in assay [15], 53%. The Ki in assay [18] was found to be 76 µM; in assay [14], 14.5 µM; in assay [12], 1.1 µM.
For the molecule `Cc1ccccc1-c1n[nH]c(=S)n1/N=C/c1ccccc1`, the Ki in assay [10] is 70 µM; in [14], 20 µM; in assay [7] it was 20 µM. For the same molecule, the inhibition in assay [2] came to 34%; in assay [4], 32%. The inhibition entry in [8] and in assay [17] was “inactive” in each case.
As to `Cc1ccccc1-c1n[nH]c(=S)n1/N=C/c1ccccc1C#N`, the inhibition in assay [16] was 50%; in assay [3] it was 60%. Also, the inhibition result in assay [6], in assay [8], in assay [17] and in assay [9] was “inactive” each time. Further, affinity in assay [7] was put at a Ki of 6.5 µM.
As for `Oc1ccc(/C=N/n2c(-c3cc4ccccc4[nH]3)n[nH]c2=S)c(O)c1`, the inhibition entry in assay [16], in assay [2], in assay [3], in [4], in [6] and in [8] was “inactive” in each case. The inhibition result in assay [17] and in assay [9] was “inactive” in each case. The same molecule displayed an inhibition in [15] of 55%.
For the molecule `Oc1ccc(/C=N/n2c(-c3ccccc3)n[nH]c2=S)c(O)c1`, the inhibition zone (IZ) came to 14 mm in assay [13] and 6 mm in assay [5]. In addition, the Ki in assay [10] stood at 26 µM; in assay [7] it was 1.7 µM. For the same molecule, the inhibition came out at 54% in [2] and 46% in assay [8].
Take `Cc1ccccc1-c1n[nH]c(=S)n1/N=C/c1ccc(O)cc1`: the results for the inhibition in assay [1], in [2] and in [8] were 35%, 37% and 43%, respectively. Further, the inhibition result in assay [3], in assay [4], in assay [6] and in assay [9] was “inactive” each time. Also, in assay [7], the affinity, expressed as Ki, was 1.3 µM.
